PMI act hi M6P: human PMI activators, high substrate, primary screen, biochemical, fluorescence intensity, near-saturating mannose 6-phosphate; activation factor at 20 µM; 190,000 compounds, 0.34% hits; Mannose-6-phosphate isomerase (Homo sapiens), P34949; AID 1216, 2008; coupled PMI enzyme assay, resazurin fluorescence, 20 min; stronger effect = higher value; 1 = untreated enzyme, 0 = substrate-free blank;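 active = activation factor of 2 or more at 20 µM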
Target sequence (P34949 whole entry, looked up): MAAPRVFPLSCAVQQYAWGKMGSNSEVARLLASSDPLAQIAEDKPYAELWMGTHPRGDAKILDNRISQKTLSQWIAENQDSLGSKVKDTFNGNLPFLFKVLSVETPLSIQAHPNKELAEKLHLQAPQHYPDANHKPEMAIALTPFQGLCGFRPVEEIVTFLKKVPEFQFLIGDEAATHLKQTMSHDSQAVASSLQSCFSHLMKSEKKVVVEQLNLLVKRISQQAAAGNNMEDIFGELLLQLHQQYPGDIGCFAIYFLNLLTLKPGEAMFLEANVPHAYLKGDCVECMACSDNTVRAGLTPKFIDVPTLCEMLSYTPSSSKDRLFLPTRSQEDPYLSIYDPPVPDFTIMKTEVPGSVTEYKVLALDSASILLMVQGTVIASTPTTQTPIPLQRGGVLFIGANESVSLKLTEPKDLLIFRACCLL
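Test system: Human PMI in coupled enzyme assay | Input: 15 ng/mL PMI | Medium: HEPES-buffered pH 7.4 with magnesium and detergent | Compound: One concentration, 20 µM, in 1% DMSO | Incubation: Enzyme reaction with compound 20 min at room temperature | Detection: Diaphorase-driven resazurin-to-resorufin fluorescence, excitation 544, emission 590 nm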
PTEN del growth: growth suppression of PTEN-null HCT116, primary screen, cell-based, CellTiter-Glo. HCT116 PTEN-null viability, 60 h; stronger effect = lower value. viability, % at 10 µM. 140,000 compounds, 1.2% hits;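 active = viability at or below a set limit, 4 SD under the median of all tested compounds, cut at about 3.7% in these data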;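 also: PTEN knockout HCT116 line with beta catenin targeted HCT116 as companion control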
Lmaj promast: Leishmania major promastigote growth inhibition, primary screen. Leishmania major promastigotes, resazurin fluorescence viability. AID 1063, 2008. 200,000 compounds, 9% hits. inhibition, % at 10 µM; in the data active = inhibition above about 50%;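 also: promastigotes grown with compound for 44 hours at 28 °C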
PMI activator: activators of human PMI, primary screen, biochemical, fluorescence intensity, near-Km mannose 6-phosphate; Mannose-6-phosphate isomerase (Homo sapiens), P34949; purified human PMI, coupled resazurin fluorescence, 20 min; stronger effect = higher value; 1 = vehicle control, 0 substrate-free wells; activation factor at 20 µM; 190,000 compounds, 0.005% hits;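 active = activation factor of 2 or more at 20 µM, relative to plate controls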
bCat KO growth: primary screen for growth suppressors in beta-catenin knockout HCT116 cells (colon tumor, human). 140,000 compounds, 1.5% hits. viability, % at 10 µM. HCT116 beta-catenin knockout viability, CellTiter-Glo, 60 h; stronger effect = lower value;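 active = viability at or under a set limit, the compound median less 4 SD, cut at about 6% in these data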
Numbers stand for hits. Only some compounds are listed: those with a hit (about 9.6% of all), similar ones and a draw of the others.

For CCOC(=O)N1CCN(CC(O)COc2cc(C)ccc2C(C)C)CC1 (stereo unspecified) the results were PMI act hi M6P inactive, PTEN del growth inactive, Lmaj promast inactive, PMI activator inactive and bCat KO growth inactive.
Screening O=C(NC1CC1)c1ccc(F)cc1Cl returned PMI act hi M6P inactive, PTEN del growth inactive, Lmaj promast inactive, PMI activator inactive and bCat KO growth inactive.
`O=C(/C=C/c1ccc(Cl)cc1)N(c1ccccn1)C1CCCCC1` gave PMI act hi M6P inactive, PTEN del growth inactive, Lmaj promast 83, PMI activator inactive and bCat KO growth inactive.
`COc1ccc(Cl)cc1C(Nc1cccnc1)c1ccc2cccnc2c1O` (stereo unspecified) gave PMI act hi M6P inactive, Lmaj promast 61.9 and PMI activator inactive.
O=C(CCN1CCN(C/C=C/c2ccccc2)CC1)Nc1ccccc1F was read as PMI act hi M6P inactive, PTEN del growth inactive, Lmaj promast 97, PMI activator inactive and bCat KO growth inactive.
`O=C(c1ccc2nc(N3CCCCC3)sc2c1)N1CCN(Cc2ccc3c(c2)OCO3)CC1` gave PMI act hi M6P inactive, PTEN del growth inactive, Lmaj promast 68, PMI activator inactive and bCat KO growth inactive.
COCCCN1C(=O)/C(=C\c2cccs2)C(C(=O)OC)=C1C was read as PMI act hi M6P inactive, Lmaj promast inactive and PMI activator inactive.
`Cc1ccc(NC(=O)CCn2nc([N+](=O)[O-])cc2C)nc1` gave PMI act hi M6P inactive, PTEN del growth inactive, Lmaj promast inactive, PMI activator inactive and bCat KO growth inactive.
For CC(C)N1CC=C2C(C#N)=C(N)C(C#N)(C#N)C(c3ccccc3)C2C1 (stereo unspecified) the results were PMI act hi M6P inactive, PTEN del growth inactive, Lmaj promast inactive, PMI activator inactive and bCat KO growth inactive.
Screening O=C(C[n+]1cc(-c2ccccc2)n2c1CCC2)N1c2ccccc2Sc2ccccc21 returned PMI act hi M6P inactive, PTEN del growth inactive, Lmaj promast inactive, PMI activator inactive and bCat KO growth inactive.
For O=C(OCn1ncc(Br)c(Br)c1=O)c1ccc(F)cc1 the results were PMI act hi M6P inactive, PTEN del growth 0.6, Lmaj promast 100, PMI activator inactive and bCat KO growth 0.8.
Screening CN1CCN(S(=O)(=O)c2ccc(NC(=O)c3cccs3)cc2)CC1 returned PMI act hi M6P inactive, PTEN del growth inactive, Lmaj promast inactive, PMI activator inactive and bCat KO growth inactive.
`CN(C)/C=C1\SC(=S)N(N2C(=O)C3C4C=CC(C4)C3C2=O)C1=O` (stereo unspecified) gave PMI act hi M6P inactive, Lmaj promast inactive and PMI activator inactive.
`C#Cc1ccc(CN2CCN(Cc3ccsc3)C(CCO)C2)cc1` (stereo unspecified) gave PMI act hi M6P inactive, Lmaj promast inactive and PMI activator inactive.
`COc1ccccc1NC(=S)N1CCN(C/C=C/c2ccccc2)CC1` gave PMI act hi M6P inactive, PTEN del growth inactive, Lmaj promast 67, PMI activator inactive and bCat KO growth inactive.
Screening C/C(=N\NC(=O)c1ccc(CSc2nc(C)cc(C)n2)cc1)c1ccco1 returned PMI act hi M6P inactive, Lmaj promast inactive and PMI activator inactive.
`COCCn1c(-c2ccc(OC)cc2)nc2ccccc21` gave PMI act hi M6P inactive, PTEN del growth inactive, Lmaj promast 56, PMI activator inactive and bCat KO growth inactive.
Screening CCOC(=O)C1(Cc2ccc(OC)cc2)CCN(S(C)(=O)=O)CC1 returned PMI act hi M6P inactive, Lmaj promast inactive and PMI activator inactive.
Screening CCOC(=O)C(NC(=O)Nc1ccc(Cl)cn1)(Oc1ccccc1)C(F)(F)F (stereo unspecified) returned PMI act hi M6P inactive, PTEN del growth inactive, Lmaj promast inactive, PMI activator inactive and bCat KO growth inactive.
Screening O=C(N/N=C/c1ccc(Br)cc1)c1ccccc1-n1cccc1 returned PMI act hi M6P inactive, PTEN del growth inactive, Lmaj promast 65.3, PMI activator inactive and bCat KO growth inactive.
`COc1cc(C(=O)c2nccc3cc(OC)c(OC)cc23)c([N+](=O)[O-])cc1OC` gave PMI act hi M6P inactive, Lmaj promast inactive and PMI activator inactive.
`CC(C)/C=C1\CC/C(=C\c2cccnc2)C1=O` gave PMI act hi M6P inactive, Lmaj promast 53.9 and PMI activator inactive.
For CC1CCN(CCOc2ccc(Cl)c(Cl)c2)CC1 the results were PMI act hi M6P inactive, PTEN del growth inactive, Lmaj promast 88, PMI activator inactive and bCat KO growth inactive.
Screening O=C(OCC(=O)N1CCc2ccccc21)c1ccccn1 returned PMI act hi M6P inactive, Lmaj promast inactive and PMI activator inactive.
For CCCCc1nc2cc(Cl)ccc2o1 the results were PMI act hi M6P inactive, Lmaj promast inactive and PMI activator inactive.
For COc1ccc(C2(CNC(=O)c3cc([N+](=O)[O-])cc([N+](=O)[O-])c3)CCCC2)cc1OC the results were PMI act hi M6P inactive, PTEN del growth inactive, Lmaj promast 100, PMI activator inactive and bCat KO growth inactive.
Screening CCCCC(=O)Nc1cccc(NC(=S)NC(C)=O)c1 returned PMI act hi M6P inactive, PTEN del growth inactive, Lmaj promast inactive, PMI activator inactive and bCat KO growth inactive.
`CCC(CC)C(=O)N1CCN(c2ccccc2)CC1` gave PMI act hi M6P 2.8, Lmaj promast inactive and PMI activator inactive.
Screening CCN(Cc1ccccc1)S(=O)(=O)c1cc(C(=O)NC2CCCCCC2)ccc1OC returned PMI act hi M6P inactive, PTEN del growth inactive, Lmaj promast 95, PMI activator inactive and bCat KO growth inactive.
Screening Cc1ccc(C(=O)CC(=O)COc2ccc(Cl)cc2)cc1 returned PMI act hi M6P inactive, PTEN del growth inactive, Lmaj promast 66, PMI activator inactive and bCat KO growth inactive.
`Cc1cc(NC(=O)C23CC4CC(C2)CC(n2cnc([N+](=O)[O-])n2)(C4)C3)no1` gave PMI act hi M6P inactive, Lmaj promast 50.7 and PMI activator inactive.
`Cc1ccc(Oc2ccc(NC(=O)Cn3ccsc3=N)cc2)cc1` gave PMI act hi M6P inactive, PTEN del growth inactive, Lmaj promast 100, PMI activator inactive and bCat KO growth inactive.
CCOC(=O)c1c(NC(=O)C2=C(C)NC(=S)NC2c2ccc(CC)cc2)sc(C)c1C (stereo unspecified) was read as PMI act hi M6P inactive, PTEN del growth inactive, Lmaj promast 85, PMI activator inactive and bCat KO growth inactive.
For COc1ccc(C(C)=O)cc1CSc1nnc(-c2ccccc2O)n1-c1ccccc1 the results were PMI act hi M6P inactive, PTEN del growth inactive, Lmaj promast inactive, PMI activator inactive and bCat KO growth inactive.
`COc1ccc(Nc2nnc(SCC(=O)c3cc(C)n(CC4CCCO4)c3C)s2)cc1` (stereo unspecified) gave PMI act hi M6P inactive, PTEN del growth inactive, Lmaj promast 50.1, PMI activator inactive and bCat KO growth inactive.
